Tests used:
Mus musculus [1] = assay: Toxicity in C3H mouse allografted with mouse Gardner lymphosarcoma assessed as lethality at 0.40 mg/kg, ip administered daily for 8 to 10 days; assay type: organism-based; set-up: dose 0.4 mg/kg, route intraperitoneal; conditions: in vivo, 0.4 mg/kg
In short: (§1)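 Tumor-bearing mice given sulfate salts ip daily for 8–10 days; values are the average of one or more tests. Toxic means lethal to ≥5 of 10 animals per group.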

Mus musculus [2] = assay: Toxicity in AKR mouse allografted with mouse Ridgway osteogenic sarcoma assessed as lethality at 0.40 mg/kg, ip administered daily for 8 to 10 days compound treatment commenced 8 days after tumor implantation; assay type: organism-based; set-up: dose 0.4 mg/kg, route intraperitoneal; conditions: in vivo, 0.4 mg/kg; in short: as §1
[3] = Antitumor activity against mouse Gardner lymphosarcoma allografted in C3H mouse assessed as tumor growth inhibition at 0.20 mg/kg, ip administered daily for 8 to 10 days; assay type: functional; conditions: route intraperitoneal, read-out: TGI
In short: (§2)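 Gardner lymphosarcoma in C3H mice; sulfate salts unless noted, given ip daily for 8–10 days, treatment starting 8 days after tumor implantation. Tumor growth inhibition scored as –, 0–25%; +, 26–50%; ++, 51–75%; +++, 76–100%; T, lethal to ≥5 of 10 animals per group. Average of one or more tests.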

[4] = Antitumor activity against mouse Ridgway osteogenic sarcoma allografted in AKR mouse assessed as tumor growth inhibition at 0.20 mg/kg, ip administered daily for 8 to 10 days compound treatment commenced 8 days after tumor implantation; assay type: functional; conditions: route intraperitoneal, read-out: TGI
[5] = Antitumor activity against mouse Gardner lymphosarcoma allografted in C3H mouse assessed as tumor growth inhibition at 0.10 mg/kg, ip administered daily for 8 to 10 days; assay type: functional; conditions: route intraperitoneal, read-out: TGI; in short: as §2
[6] = Antitumor activity against mouse Gardner lymphosarcoma allografted in C3H mouse assessed as tumor growth inhibition at 0.40 mg/kg, ip administered daily for 8 to 10 days; assay type: functional; conditions: route intraperitoneal, read-out: TGI; in short: as §2
B16 [7] = assay: Antitumor activity against mouse B16 cells allografted in C57BL/6 mouse assessed as prolongation of host survival at 1.20 mg/kg, ip administered on days 1,5 and 9; assay type: functional; conditions: route intraperitoneal
In short: (§3)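 B16 melanoma cells (10⁶ inoculum) implanted ip in C57BL/6 mice; groups of 10. Sulfate salts unless noted, given ip on days 1, 5 and 9. Single test. Survival prolongation is expressed as percent versus controls, with survivors counted on day 60. Toxic means deaths of ≥5 of 10 animals before the first control death.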

B16 [8] = assay: Antitumor activity against mouse B16 cells allografted in C57BL/6 mouse assessed as prolongation of host survival at 0.60 mg/kg, ip administered on days 1,5 and 9; assay type: functional; conditions: route intraperitoneal; in short: as §3
B16 [9] = assay: Antitumor activity against mouse B16 cells allografted in C57BL/6 mouse assessed as prolongation of host survival at 0.90 mg/kg, ip administered on days 1,5 and 9; assay type: functional; conditions: route intraperitoneal; in short: as §3
CHO [10] = assay: Mitotic arrest in CHO cells assessed as increase in cell accumulation at 0.2 ug/ml; assay type: functional, Cricetulus griseus
In short: (§4)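 Chinese hamster ovary cells in tissue culture, scored for mitotic arrest as increase in cells in mitotic arrest over control: +++, 40–50%; ++, 15–40%; +, 10–15%; ±, 7–10%; –, 3–7%. Cytotoxicity noted separately.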

CHO [11] = assay: Mitotic arrest in CHO cells assessed as increase in cell accumulation at 0.02 ug/ml; assay type: functional, Cricetulus griseus; in short: as §4
[12] = Antitumor activity against mouse Gardner lymphosarcoma allografted in C3H mouse assessed as tumor growth inhibition at 0.05 mg/kg, ip administered daily for 8 to 10 days; assay type: functional; conditions: route intraperitoneal, read-out: TGI; in short: as §2
CHO [13] = assay: Mitotic arrest in CHO cells assessed as increase in cell accumulation at 0.002 ug/ml; assay type: functional, Cricetulus griseus; in short: as §4

| SMILES | Activity (Mus musculus [1]) | Activity (Mus musculus [2]) | inhibition in vivo at 0.2 mg/kg [3] [%] | inhibition in vivo at 0.2 mg/kg [4] [%] | inhibition in vivo at 0.1 mg/kg [5] [%] | inhibition in vivo at 0.4 mg/kg [6] [%] | survival at 1.2 mg/kg (B16 [7]) [%] | survival at 0.6 mg/kg (B16 [8]) [%] | survival at 0.9 mg/kg (B16 [9]) [%] | Activity (CHO [10]) [%] | Activity (CHO [11]) [%] | inhibition in vivo at 0.05 mg/kg [12] [%] | Activity (CHO [13]) [%] |
| --- | --- | --- | --- | --- | --- | --- | --- | --- | --- | --- | --- | --- | --- |
| CC[C@]1(O)C[C@H]2CN(CCc3c([nH]c4ccccc34)[C@@](C(=O)OC)(c3cc4c(cc3OC)N(C)[C@H]3[C@@](O)(C(=O)N5CCCC5)[C@H](O)[C@]5(CC)C=CCN6CC[C@]43[C@@H]65)C2)C1.O=S(=O)(O)O | Toxic | Toxic | 0 | 51 |  |  |  |  |  |  |  |  |  |
| CC[C@]1(O)C[C@H]2CN(CCc3c([nH]c4ccccc34)[C@@](C(=O)OC)(c3cc4c(cc3OC)N(C)[C@H]3[C@@](O)(C(=O)NCCc5ccc(O)c(O)c5)[C@H](O)[C@]5(CC)C=CCN6CC[C@]43[C@@H]65)C2)C1 |  |  | 0 |  | 0 | 26 | 154 | 28 | 128 |  |  |  |  |
| CC[C@]1(O)C[C@H]2CN(CCc3c([nH]c4ccccc34)[C@@](C(=O)OC)(c3cc4c(cc3OC)N(C)[C@H]3[C@@](O)(C(=O)NCCSSCCNC(C)=O)[C@H](O)[C@]5(CC)C=CCN6CC[C@]43[C@@H]65)C2)C1 |  |  | 0 |  | 0 | 51 | 127 | 93 | 118 |  |  |  |  |
| COc1cc2c(c(OC)c1OC)-c1ccc(OC)c(=O)cc1[C@@H](NC(C)=O)CC2 [COLCHICINE] |  |  |  |  |  |  |  |  |  | 15 | 3 |  |  |
| CCCC(=O)OCCNC(=O)[C@@]1(O)[C@H](O)[C@]2(CC)C=CCN3CC[C@@]4(c5cc([C@@]6(C(=O)OC)C[C@@H]7CN(CCc8c6[nH]c6ccccc86)C[C@](O)(CC)C7)c(OC)cc5N(C)[C@@H]14)[C@@H]32.O=S(=O)(O)O | Toxic | Toxic | 76 | 76 | 51 |  |  |  |  |  |  | 0 |  |
| CC[C@]1(O)C[C@H]2CN(CCc3c([nH]c4ccccc34)[C@@](C(=O)OC)(c3cc4c(cc3OC)N(C)[C@H]3[C@@](O)(C(=O)OC)[C@H](O)[C@]5(CC)C=CCN6CC[C@]43[C@@H]65)C2)C1 |  |  |  |  |  |  |  |  |  |  | 40 |  | 3 |
| CC[C@]1(O)C[C@H]2CN(CCc3c([nH]c4ccccc34)[C@@](C(=O)OC)(c3cc4c(cc3OC)N(C)[C@H]3[C@@](O)(C(=O)NCCOC(C)=O)[C@H](O)[C@]5(CC)C=CCN6CC[C@]43[C@@H]65)C2)C1.O=S(=O)(O)O | Toxic | Toxic | 76 | 76 | 51 |  |  |  |  |  |  | 26 |  |
| CC[C@]1(O)C[C@H]2CN(CCc3c([nH]c4ccccc34)[C@@](C(=O)OC)(c3cc4c(cc3OC)N(C)[C@H]3[C@@](O)(C(=O)NCCSC(c5ccccc5)(c5ccccc5)c5ccccc5)[C@H](O)[C@]5(CC)C=CCN6CC[C@]43[C@@H]65)C2)C1 |  |  | 0 |  | 0 | 0 | 4 | 0 | 1 |  |  |  |  |
| CC[C@]1(O)C[C@H]2CN(CCc3c([nH]c4ccccc34)[C@@](C(=O)OC)(c3cc4c(cc3OC)N(C)[C@H]3[C@@](O)(C(=O)NCCc5ccc(O)cc5)[C@H](O)[C@]5(CC)C=CCN6CC[C@]43[C@@H]65)C2)C1 |  |  | 0 |  | 0 | 26 | 190 | 125 | 152 |  |  |  |  |
| CC[C@]1(O)C[C@H]2CN(CCc3c([nH]c4ccccc34)[C@@](C(=O)OC)(c3cc4c(cc3OC)N(C)[C@H]3[C@@](O)(C(=O)NCCSC(c5ccc(OC)cc5)(c5ccc(OC)cc5)c5ccc(OC)cc5)[C@H](O)[C@]5(CC)C=CCN6CC[C@]43[C@@H]65)C2)C1 |  |  | 0 |  | 0 | 0 | 35 | 16 | 28 |  |  |  |  |

From ChEMBL document CHEMBL3227917, “Structure-activity relationships of dimeric Catharanthus alkaloids. 2. Experimental antitumor activities of N-substituted deacetylvinblastine amide (vindesine) sulfates” (J Med Chem, 1979)
